Source: ChEMBL document CHEMBL1146666, “N-[1-Aryl-2-(1-imidazolo)ethyl]-guanidine derivatives as potent inhibitors of the bovine mitochondrial F1F0 ATP hydrolase” (Bioorg Med Chem Lett, 2004)

Experiments:
[1] = molecular target: T1, Mitochondrial complex V; ATP synthase (Bos taurus, UniProt P00829+P05630+P05631+P05632); assay: Inhibitory activity against bovine mitochondrial F1F0-ATP synthase; type: protein-complex assay
How it was run: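 Synthase direction read as the rise in A340 in a hexokinase:glucose-6-phosphate dehydrogenase coupled assay.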

[2] = molecular target: T1, Mitochondrial complex V; ATP synthase; assay: Inhibitory activity against bovine mitochondrial F1F0 ATP hydrolase; type: protein-complex assay

T1 sequence (P05632 whole entry): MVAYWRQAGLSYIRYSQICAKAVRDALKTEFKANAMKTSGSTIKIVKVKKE
T1 sequence (P00829 whole entry): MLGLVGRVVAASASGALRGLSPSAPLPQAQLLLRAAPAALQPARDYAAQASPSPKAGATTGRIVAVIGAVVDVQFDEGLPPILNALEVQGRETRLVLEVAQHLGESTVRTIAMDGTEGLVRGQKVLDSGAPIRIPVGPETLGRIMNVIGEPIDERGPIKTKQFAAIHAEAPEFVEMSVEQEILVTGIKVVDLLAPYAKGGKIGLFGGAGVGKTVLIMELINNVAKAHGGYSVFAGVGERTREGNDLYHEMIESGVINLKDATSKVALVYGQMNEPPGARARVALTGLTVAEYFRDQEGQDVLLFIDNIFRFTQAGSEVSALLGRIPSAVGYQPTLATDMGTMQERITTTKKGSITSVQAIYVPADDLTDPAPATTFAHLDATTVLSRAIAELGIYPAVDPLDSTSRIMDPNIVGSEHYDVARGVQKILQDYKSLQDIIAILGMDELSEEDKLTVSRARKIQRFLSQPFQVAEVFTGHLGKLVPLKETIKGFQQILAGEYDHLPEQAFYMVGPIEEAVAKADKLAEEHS
T1 sequence (P05631 whole entry): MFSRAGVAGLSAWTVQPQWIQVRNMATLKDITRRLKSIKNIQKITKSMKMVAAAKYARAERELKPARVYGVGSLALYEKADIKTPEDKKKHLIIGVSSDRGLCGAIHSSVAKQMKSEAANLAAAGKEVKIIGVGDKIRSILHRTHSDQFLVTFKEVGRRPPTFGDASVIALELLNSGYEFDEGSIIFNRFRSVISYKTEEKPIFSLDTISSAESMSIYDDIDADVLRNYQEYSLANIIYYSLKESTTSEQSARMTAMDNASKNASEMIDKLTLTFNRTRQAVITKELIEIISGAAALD
T1 sequence (P05630 whole entry): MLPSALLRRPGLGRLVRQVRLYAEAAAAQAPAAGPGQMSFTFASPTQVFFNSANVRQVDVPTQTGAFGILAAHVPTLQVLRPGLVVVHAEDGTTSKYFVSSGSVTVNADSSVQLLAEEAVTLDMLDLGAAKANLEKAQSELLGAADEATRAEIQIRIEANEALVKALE

Row | SMILES | IC50 [1] | IC50 [2]
1 | N#CN/C(=N\C(Cn1ccnc1)c1ccc(Cl)cc1Cl)Nc1ccc(Cl)cc1 (configuration not stated) | > 100 µM | 8.8 µM
2 | S=C(Nc1ccc(Cl)cc1Cl)NC(Cn1ccnc1)c1ccc(Cl)cc1Cl (configuration not stated) | > 100 µM | 2.41 µM
3 | N#Cc1cccc(C(=O)C(Nc2ccc(Cl)cc2)NC(Cn2ccnc2)c2ccc(Cl)cc2Cl)c1 (stereo in doubt; form 1) | > 100 µM | > 100 µM
4 | S=C(Nc1ccccc1)OC(Cn1ccnc1)c1ccc(Cl)cc1Cl (configuration not stated) | > 100 µM | 3.6 µM
5 | N#CN/C(=N/c1cccc(Cl)c1)NC(Cn1ccnc1)c1ccc(Cl)cc1Cl (configuration not stated) | > 100 µM | 9.17 µM
6 | N#CN=C(Nc1ccccc1Cl)NC(Cn1ccnc1)c1ccc(Cl)cc1Cl (configuration not stated) | > 100 µM | 2.23 µM
7 | Cc1ccc(C(Cn2ccnc2)OC(=S)Nc2ccc(Cl)cc2)c(C)c1 (configuration not stated) | > 100 µM | 31.4 µM
8 | O=C(Nc1ccc(Cl)cc1Cl)OC(Cn1ccnc1)c1ccc(Cl)cc1Cl (configuration not stated) | > 100 µM | 6.77 µM
9 | CCC(=O)C(Nc1ccc(Cl)cc1)NC(Cn1ccnc1)c1ccc(Cl)cc1Cl (configuration not stated) | > 100 µM | 2.27 µM
10 | N#CN/C(=N\C(Cn1ccnc1)c1ccc(Cl)cc1Cl)Nc1cccc(Cl)c1Cl (configuration not stated) | > 100 µM | 2.49 µM

Molecules with a lower IC50 [2], results first:

Row | IC50 [1] | IC50 [2] | SMILES
11 | > 100 µM | 0.28 µM | N#Cc1ccc(C(=O)C(Nc2ccc(Cl)cc2)NC(Cn2ccnc2)c2ccc(Cl)cc2Cl)cc1 (configuration not stated)
12 | > 100 µM | 0.43 µM | S=C(Nc1ccc(Cl)cc1)OC(Cn1ccnc1)c1ccc(Cl)cc1Cl (configuration not stated)
13 |  | 0.033 µM | N#Cc1cccc(C(=O)C(Nc2ccc(Cl)cc2)NC(Cn2ccnc2)c2ccc(Cl)cc2Cl)c1 (stereo in doubt; 19a)
14 | > 100 µM | 0.23 µM | Cc1ccc(NC(=S)OC(Cn2ccnc2)c2ccc(Cl)cc2Cl)c(C)c1 (configuration not stated)
15 | > 100 µM | 0.71 µM | N#CN/C(=N\C(Cn1ccnc1)c1cc(C(F)(F)F)ccc1C(F)(F)F)Nc1ccc(Cl)cc1Cl (configuration not stated)
16 | > 100 µM | 0.66 µM | Cc1ccc(NC(=S)OC(Cn2ccnc2)c2ccc(Cl)cc2Cl)cc1 (configuration not stated)
17 | > 100 µM | 0.6 µM | N#CN/C(=N/c1ccc(Cl)cc1Cl)NC(Cn1ccnc1)c1ccc(Cl)cc1Cl (configuration not stated)
18 | > 100 µM | 0.03 µM | S=C(Nc1ccc(Cl)cc1Cl)OC(Cn1ccnc1)c1ccc(Cl)cc1Cl (configuration not stated)
19 | > 100 µM | 0.082 µM | O=C(c1ccc(Cl)cc1)C(Nc1ccc(Cl)cc1)NC(Cn1ccnc1)c1ccc(Cl)cc1Cl (configuration not stated)
